# Experimental data: ChEMBL document CHEMBL4184175, “Design, synthesis and biological evaluation of novel indole-xanthendione hybrids as selective estrogen receptor modulators” (Bioorg Med Chem, 2018)
# Active and inactive are the calls of the source. No cut-off for these calls is given here.
# Experiments:
# [1] = system: MCF7; test: Antiproliferative activity against human MCF7 cells; assay type: functional
# [2] = system: T47D; test: Antiproliferative activity against human T47D cells after 48 hrs by MTT assay
# [3] = system: PBMC; test: Cytotoxicity against human PBMC assessed as reduction in cell viability at 100 uM after 48 hrs by MTT assay; assay type: cell-based
# Method in brief: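 PBMCs isolated from human whole blood after RBC lysis, kept in RPMI-1640 with 10% FBS at 37 °C, 5% CO2; about 10^4 cells/well. MTT read-out as for T47D: 48 h exposure in FBS-free medium, MTT 0.5 mg/ml for 4 h, acidified DMSO, absorbance 570/620 nm, viability versus control.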
# [4] = target: T1, Estrogen receptor (Homo sapiens, UniProt P03372); test: Displacement of Fluormone-tagged ES2 from human recombinant ERalpha after 2 hrs by fluorescence polarization assay
# T1 sequence (P03372 whole entry): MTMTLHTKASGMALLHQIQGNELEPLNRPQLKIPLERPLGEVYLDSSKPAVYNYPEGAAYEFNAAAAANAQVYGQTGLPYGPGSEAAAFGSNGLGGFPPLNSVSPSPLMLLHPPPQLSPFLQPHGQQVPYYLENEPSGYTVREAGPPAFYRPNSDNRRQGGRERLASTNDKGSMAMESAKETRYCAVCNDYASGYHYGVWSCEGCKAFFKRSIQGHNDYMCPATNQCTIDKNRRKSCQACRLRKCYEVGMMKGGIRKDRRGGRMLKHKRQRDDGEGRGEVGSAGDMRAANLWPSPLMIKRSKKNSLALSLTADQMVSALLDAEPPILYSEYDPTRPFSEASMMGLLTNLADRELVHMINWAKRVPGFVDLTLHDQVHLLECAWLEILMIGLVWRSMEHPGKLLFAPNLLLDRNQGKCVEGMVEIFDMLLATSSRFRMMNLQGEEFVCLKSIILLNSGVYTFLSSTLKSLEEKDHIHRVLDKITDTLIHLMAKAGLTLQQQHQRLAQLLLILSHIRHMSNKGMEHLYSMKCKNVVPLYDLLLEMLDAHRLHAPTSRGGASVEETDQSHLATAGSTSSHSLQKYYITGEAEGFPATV
# [5] = Drug uptake in human T47D cell cytosol at 15 uM after 24 hrs by DAPI staining based confocal laser scanning microscopic method; assay type: ADME, subcellular
# [6] = Drug uptake in human T47D cell nucleus at 15 uM after 24 to 48 hrs by DAPI staining based confocal laser scanning microscopic method; assay type: ADME, subcellular
# [7] = target: T2, Estrogen receptor (Homo sapiens) (UniProt P03372); test: Binding affinity to ERalpha in human T47D cells assessed as downregulation of ERalpha mRNA level at 15 uM after 482 hrs by RT-PCR assay relative to control; assay type: cell-based; conditions: in the assay text read “48 hrs” for “482 hrs”
# T2 sequence (whole entry): T1 sequence (P03372 whole entry)
# Method in brief: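 T47D treated with 15 µM for 48 h; total RNA extracted with TRIzol, quality checked, converted to cDNA. ER-α amplified with gene-specific primers alongside GAPDH as loading control; products run on 1.2% agarose with EtBr and quantified by densitometry, normalised to GAPDH, relative to untreated cells; three independent experiments.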
# [8] = system: T47D; test: Downregulation of ERalpha protein level in human T47D cells at 15 uM after 48 hrs by Western blot method relative to control; assay type: functional
# Method in brief: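 T47D cells grown in RPMI-1640 with 10% heat-inactivated FBS at 37 °C, 5% CO2, then exposed to 15 uM for 48 h. Lysis in modified RIPA (50 mM Tris-HCl pH 7.4, 1% NP-40, protease inhibitors); protein measured by Bradford. 50 ug run on 10% SDS-PAGE, then nitrocellulose. Rabbit anti-ER-alpha (HC-20) at 4 °C overnight, HRP secondary, ECL. Densitometry normalised to beta-actin versus untreated cells; three experiments.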
# [9] = target: T2, Estrogen receptor (Homo sapiens); test: Displacement of Fluormone-tagged ES2 from human recombinant ERalpha up to 1000 nM after 2 hrs by fluorescence polarization assay
# Method in brief: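 Fluorescence polarization competition: DMSO serial dilutions of compound mixed 1:1 with human recombinant ER-α/Fluormone complex, at least 2 h at room temperature protected from light; excitation 535 nm, emission 590 nm. Controls: buffer with 4% DMSO (maximum), oestradiol (minimum), free tracer. Percent inhibition fitted by nonlinear regression; IC50 = half displacement of bound ligand.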
# [10] = Drug uptake in human T47D cell plasma membrane at 15 uM after 24 hrs by DAPI staining based confocal laser scanning microscopic method; assay type: ADME, cell membranes
compound,measurement,setting,value
CC1(C)CC(=O)C2C(C1)Oc1ccc3ccccc3c1C2c1ccc(O)cc1 (stereo unspecified),Activity,[1],6.7 µg/mL
CC1(C)CCC(=O)C2=C1OC1=C(C(=O)CCC1)C2c1cc2ccccc2n1Cc1ccccc1 (stereo unspecified),IC50,[2],16.5 µM
same,Activity,[3],Non-Toxic
same,IC50,[4],0.055 µM
same,Drug uptake,[5],Active
same,Drug uptake,[6],Not Active
same,Activity,[7],54.3%
same,Activity,[8],32.18%
CC1CC(=O)C2=C(C1)OC1=C(C(=O)CC(C)(C)C1)C2c1cc2ccccc2n1Cc1ccccc1 (stereo unspecified),IC50,[2],19.8 µM
same,Activity,[3],Non-Toxic
same,IC50,[4],0.0266 µM
Cc1c(-c2ccc(O)cc2)n(Cc2ccc(OCCN3CCCCCC3)cc2)c2ccc(O)cc12 [BAZEDOXIFENE],IC50,[2],16.4 µM
Oc1nc(S)nc2c1C(c1cc3ccccc3n1Cc1ccccc1)c1c(O)nc(S)nc1O2,Activity,[3],Non-Toxic
same,inhibition,[9],inactive
CC1CC(=O)C2=C(C1)OC1=C(C(=O)CC(C)C1)C2c1cc2ccccc2n1Cc1ccccc1 (stereo unspecified),Activity,[3],Non-Toxic
same,IC50,[4],0.482 µM
O=c1[nH]c2c(c(=O)[nH]1)C(c1cc3ccccc3n1Cc1ccccc1)c1c([nH]c(=O)[nH]c1=O)O2,IC50,[2],22.1 µM
same,Activity,[3],Non-Toxic
same,IC50,[4],0.0611 µM
CC1CC(=O)C2=C(C1)OC1=C(C(=O)CCC1)C2c1cc2ccccc2n1Cc1ccccc1 (stereo unspecified),IC50,[2],17.9 µM
same,Activity,[3],Non-Toxic
same,IC50,[4],0.0166 µM
same,Drug uptake,[10],Active
same,Drug uptake,[6],Not Active
same,Activity,[7],29.7%
same,Activity,[8],31.06%
CC/C(=C(\c1ccccc1)c1ccc(OCCN(C)C)cc1)c1ccccc1 [TAMOXIFEN],Activity,[1],10 µg/mL
O=C1CCC2=C1C(c1cc3ccccc3n1Cc1ccccc1)C1=C(CCC1=O)O2,IC50,[2],25 µM
same,Activity,[3],Non-Toxic
same,IC50,[4],0.0512 µM
CC1(C)CC(=O)C2=C(C1)OC1=C(C(=O)CCC1)C2c1cc2ccccc2n1Cc1ccccc1 (stereo unspecified),IC50,[2],23.5 µM
same,Activity,[3],Non-Toxic
same,IC50,[4],0.0184 µM
O=C1CC(c2ccccc2)CC2=C1C(c1cc3ccccc3n1Cc1ccccc1)C1=C(CC(c3ccccc3)CC1=O)O2 (stereo unspecified),Activity,[3],Non-Toxic
same,inhibition,[9],inactive
CC1(C)CCC(=O)C2=C1OC1=C(C(=O)CCC1(C)C)C2c1cc2ccccc2n1Cc1ccccc1,Activity,[3],Non-Toxic
same,inhibition,[9],inactive
CC1CC(=O)C2=C(C1)OC1=C(C(=O)CCC1(C)C)C2c1cc2ccccc2n1Cc1ccccc1 (stereo unspecified),IC50,[2],20.9 µM
same,Activity,[3],Non-Toxic
same,IC50,[4],0.356 µM
CC1(C)CC(=O)C2=C(C1)OC1=C(C(=O)CC(C)(C)C1)C2c1cc2ccccc2n1Cc1ccccc1,IC50,[2],24.6 µM
same,Activity,[3],Non-Toxic
same,IC50,[4],0.0608 µM
CC1(C)CC(=O)C2=C(C1)OC1=C(C(=O)CCC1(C)C)C2c1cc2ccccc2n1Cc1ccccc1 (stereo unspecified),IC50,[2],19.3 µM
same,Activity,[3],Non-Toxic
same,IC50,[4],0.587 µM
